Active and inactive are the calls of the source. The rule behind the calls is not given here. Peptide text beside a SMILES is read from it.
Experiments:
BMDM [1] = assay: Increase of IL-10 protein level in mouse BMDM at 20 ug/ml after 18 hrs by ELISA; format: functional
Method in brief: (§1)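 Bone marrow-derived macrophages (RPMI 1640, 10% FCS, 20% L929-conditioned medium) stimulated with peptide for 18 h. Cytokines and chemokines in culture supernatant quantified by sandwich ELISA. Mean ± SD from three independent experiments, unpaired t test.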

[2] = Half life in Kunming mouse at 10 mg/kg, ip; format: ADME, organism-based; set-up: dose 10 mg/kg, route intraperitoneal; conditions: in vivo
BMDM [3] = assay: Increase of CXCL2 production in mouse BMDM after 6 hrs by ELISA in presence of pertussis toxin; format: functional
Method in brief: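 BMDMs (bone marrow cells in RPMI 1640 with 10% FCS and 20% L929-conditioned medium) were preincubated 30 min with pertussis toxin (100 ng/mL), then stimulated with peptide for 6 h. CXCL2 in the supernatant was measured by ELISA. Mean ± SEM from three independent experiments, unpaired t test.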

Mus musculus [4] = assay: Stimulation of innate immune response in Kunming mouse assessed as increase of leukocytes in peritoneal lavage at 10 mg/kg, ip after 5 hrs; format: functional, organism-based; set-up: dose 10 mg/kg
Method in brief: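 Female Kunming mice were given peptide ip at 10 mg/kg. At 5 h, peritoneal cells were recovered by lavage with 2 mL PBS and counted. Cells were stained with anti-F4/80-PE and GR1-FITC for 30 min at room temperature and typed by flow cytometry: neutrophils GR1+/F4/80−, resident monocytes/macrophages GR1−/F4/80+, inflammatory monocytes GR1+/F4/80+. Data are mean ± SD from three mice, unpaired t test.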

RAW264.7 [5] = assay: Inhibition of LPS-induced nitric oxide production in mouse RAW264.7 cells 2 to 50 ug/ml after 6 hrs by ELISA; format: functional, cell-based
[6] = Increase of CXCL2 production in mouse BMDM after 6 hrs by ELISA in presence of MEK1/2 inhibitor U0126; format: functional
[7] = target: Transcription factor p65 (Mus musculus) (UniProt Q04207); assay: Activation of NFkappaB p65 in mouse BMDM assessed as phosphorylation at 10 ug/ml after 15 to 30 mins by Western blotting
Sequence of Transcription factor p65 (Mus musculus) (Q04207 whole entry): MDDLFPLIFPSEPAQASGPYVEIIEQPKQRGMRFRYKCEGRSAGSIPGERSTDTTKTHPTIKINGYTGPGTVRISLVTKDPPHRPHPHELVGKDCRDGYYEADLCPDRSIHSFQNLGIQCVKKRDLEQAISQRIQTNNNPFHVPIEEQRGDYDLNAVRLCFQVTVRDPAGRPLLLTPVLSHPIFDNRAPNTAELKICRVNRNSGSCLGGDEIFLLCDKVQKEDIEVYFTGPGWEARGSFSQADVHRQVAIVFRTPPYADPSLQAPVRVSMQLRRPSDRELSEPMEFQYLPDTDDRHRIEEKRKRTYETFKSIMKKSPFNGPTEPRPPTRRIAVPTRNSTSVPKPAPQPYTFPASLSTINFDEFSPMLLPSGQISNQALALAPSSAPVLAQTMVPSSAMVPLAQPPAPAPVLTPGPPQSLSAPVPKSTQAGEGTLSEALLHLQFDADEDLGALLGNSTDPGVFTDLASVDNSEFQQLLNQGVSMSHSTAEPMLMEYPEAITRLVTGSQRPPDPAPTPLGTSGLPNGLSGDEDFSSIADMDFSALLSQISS
Method in brief: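 BMDMs came from mouse bone marrow cultured in RPMI 1640 with 10% FCS and 20% L929-conditioned medium. After treatment, lysates were run on 10% SDS−PAGE, transferred to PVDF, blocked with 5% BSA, and probed for phospho-p65. Detection used an HRP anti-rabbit IgG secondary and chemiluminescence.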

BMDM [8] = assay: Induction of CCL4 mRNA up-regulation in mouse BMDM at 20 ug/ml after 3 hrs by qRT-PCR analysis; format: functional
Method in brief: (§2)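 Murine BMDMs stimulated with peptide, then target mRNA quantified by qRT-PCR. Expression normalized to GAPDH, with untreated cells set to 1.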

RAW264.7 [9] = assay: Inhibition of PGN-induced TNFalpha production in mouse RAW264.7 cells 2 to 50 ug/ml after 6 hrs by ELISA; format: functional, cell-based
BMDM [10] = assay: Increase of IL-6 protein level in mouse BMDM at 20 ug/ml after 18 hrs by ELISA; format: functional; method in brief: as §1
Mus musculus [11] = assay: Stimulation of innate immune response in Kunming mouse assessed as protection against Escherichia coli ATCC 25922-induced mortality by measuring survival rate at 10 mg/kg, ip administered 3 hrs after bacterial infection measured up to 7 days; format: functional, organism-based; set-up: dose 10 mg/kg
Method in brief: (§3)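 Female Kunming mice were challenged ip with E. coli 25922 at 2.5 × 10^8 CFU/mouse (n = 10). Peptide at 10 mg/kg in sterile saline was given ip at −24 h or +3 h relative to inoculation. Mice were monitored every 6 h and mortality was recorded for up to 7 days, with humane end points. Survival curves were compared by log-rank test.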

Mus musculus [12] = assay: Stimulation of innate immune response in bacteria infected Kunming mouse assessed as eradicate invading bacteria at 10 mg/kg, ip after 8 hrs; format: functional, organism-based; set-up: dose 10 mg/kg
[13] = Increase of CXCL2 production in mouse BMDM after 6 hrs by ELISA in presence of NFkappaB inhibitor Bay11-7082; format: functional
Mus musculus [14] = assay: Stimulation of innate immune response in Kunming mouse assessed as increase of CXCL2 level in peritoneal lavage at 10 mg/kg, ip after 5 hrs; format: functional, organism-based; set-up: dose 10 mg/kg
Method in brief: (§4)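 Female Kunming mice (18−22 g) received a single ip injection of peptide at 10 mg/kg in sterile saline. Peritoneal lavage was collected in 2 mL of cold sterile saline 5 h later, and cytokines and chemokines were measured by ELISA. Data are mean ± SD from four mice, compared by unpaired t test.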

Mus musculus [15] = assay: Stimulation of innate immune response in Kunming mouse infected with Staphylococcus aureus ATCC 25923 assessed as reduction of bacterial burden in peritoneal lavage by measuring survival rate at 10 mg/kg, ip administered 5 hrs before bacterial infection measured up to 7 days; format: functional, organism-based; set-up: dose 10 mg/kg
Method in brief: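 Peptide at 10 mg/kg ip was given 5 h before ip challenge with E. coli 25922 (2.5 × 10^8 CFU), P. aeruginosa 27853 (8 × 10^7 CFU) or S. aureus 25923 (2 × 10^8 CFU) per mouse. Viable bacteria were counted in peritoneal lavage collected in 2 mL of cold saline (n = 7, 6 and 8 respectively; unpaired t test). Survival was recorded for up to 7 days.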

Mus musculus [16] = assay: Stimulation of innate immune response in Kunming mouse assessed as increase of TNFalpha level in peritoneal lavage at 10 mg/kg, ip after 5 hrs; format: functional, organism-based; set-up: dose 10 mg/kg; method in brief: as §4
Mus musculus [17] = assay: Stimulation of innate immune response in Kunming mouse assessed as protection against Escherichia coli ATCC 25922-induced mortality by measuring survival rate at 10 mg/kg, ip administered 24 hrs before bacterial infection measured up to 7 days; format: functional, organism-based; set-up: dose 10 mg/kg; method in brief: as §3
RAW264.7 [18] = assay: Downregulation of TLR4/MD2 complex in plasma membrane in mouse RAW264.7 cells relative to LPS; format: functional
Method in brief: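 RAW 264.7 cells in DMEM with 10% FCS, exposed 30 min to peptide (20 μg/mL) or LPS (1 μg/mL). Washed in ice-cold PBS, stained with PE anti-mouse TLR4/MD2 (2 μg/mL) for 30 min on ice. Surface complex measured by flow cytometry.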

[19] = Increase of CXCL1 protein level in mouse BMDM at 10 ug/ml after 18 hrs by ELISA; format: functional; method in brief: as §1
[20] = Cytotoxicity against mouse BMDM at 5 to 20 ug/ml by LDH release assay
BMDM [21] = assay: Induction of CXCL2 mRNA up-regulation in mouse BMDM at 20 ug/ml after 3 hrs by qRT-PCR analysis; format: functional; method in brief: as §2
[22] = Induction of IL-6 mRNA up-regulation in mouse BMDM at 20 ug/ml after 3 hrs by qRT-PCR analysis relative to control; format: functional; method in brief: as §2
Mus musculus [23] = assay: Stimulation of innate immune response in Kunming mouse assessed as increase of CXCL1 level in peritoneal lavage at 10 mg/kg, ip after 5 hrs; format: functional, organism-based; set-up: dose 10 mg/kg; method in brief: as §4
Mus musculus [24] = assay: Stimulation of innate immune response in neutropenic Kunming mouse infected with Pseudomonas aeruginosa ATCC 27853 assessed as increase of number of neutrophils and inflammatory monocytes in peritoneal lavage at 10 mg/kg, ip up to 24 hrs; format: functional, organism-based; set-up: dose 10 mg/kg
Method in brief: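 Mice were made neutropenic with ip cyclophosphamide, 150 mg/kg on day 0 and 100 mg/kg on day 3. They were then injected ip with peptide at 10 mg/kg. Peritoneal cells were collected up to 24 h afterwards and typed by flow cytometry after GR1/F4/80 staining.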

Compound: CC[C@H](C)[C@H](NC(=O)[C@@H](NC(=O)[C@H](CCCNC(=N)N)NC(=O)[C@@H]1CCCN1C(=O)[C@H](CCCCN)NC(=O)[C@H](CCCCN)NC(=O)[C@H](Cc1ccccc1)NC(=O)[C@H](Cc1ccccc1)NC(=O)[C@H](CCCCN)NC(=O)[C@H](CCCCN)NC(=O)[C@H](C)NC(=O)[C@H](CCCNC(=N)N)NC(=O)[C@H](CCCCN)NC(=O)[C@H](CCCCN)NC(=O)[C@@H](NC(=O)[C@H](CO)NC(=O)[C@H](CC(N)=O)NC(=O)[C@H](CCCCN)NC(=O)[C@H](CC(C)C)NC(=O)[C@H](CCCCN)NC(=O)[C@H](CCCCN)NC(=O)[C@H](Cc1ccccc1)NC(=O)[C@H](Cc1ccccc1)NC(=O)[C@@H](N)CCCCN)C(C)C)C(C)C)C(=O)NCC(=O)N[C@H](C(=O)N[C@@H](CO)C(=O)N[C@H](C(=O)N1CCC[C@H]1C(=O)N[C@@H](Cc1ccccc1)C(=O)O)[C@@H](C)CC)C(C)C (H-KFFKKLKNSVKKRAKKFFKKPRVIGVSIPF-OH)
- Activity (BMDM [1]): Active
- half-life [2]: < 1 h
- Activity (BMDM [3]): inactive
- Activity (Mus musculus [4]): Active
- inhibition (RAW264.7 [5]): Active
- Activity [6]: 979.6 pg/mL
- Activity [7]: inactive
- Activity (BMDM [8]): Active
- inhibition (RAW264.7 [9]): inactive
- Activity (BMDM [10]): inactive
- Activity (Mus musculus [11]): Active
- Activity (Mus musculus [12]): inactive
- Activity [13]: 1000 pg/mL
- Activity (Mus musculus [14]): Active
- Activity (Mus musculus [15]): Active
- Activity (Mus musculus [16]): inactive
- Activity (Mus musculus [17]): Active
- Activity (RAW264.7 [18]): 20%
- Activity [19]: 269 pg/mL
- Activity [20]: Non-toxic
- Activity (BMDM [21]): Active
- fold change (FC) [22]: 4.5
- Activity (Mus musculus [23]): Active
- Activity (Mus musculus [24]): inactive
